Test results: ChEMBL document CHEMBL1212930, “The hoiamides, structurally intriguing neurotoxic lipopeptides from Papua New Guinea marine cyanobacteria” (J Nat Prod, 2010); call rule not given here
pEC50, pIC50: −log10 of the molar value.

Tests used:
[1] = Inhibition of calcium channel in mouse neocortical neurons assessed as inhibition of intracellular calcium oscilations; assay type: cell-based; details: for pIC50: Mus musculus, read-out: IC50
Outline: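 Primary neocortical neurons from embryonic day 16 Swiss-Webster mice, used at 12–13 DIV. Loaded 1 h with 4 μM fluo-3 plus 0.04% pluronic F-127 in Locke's buffer (pH 7.4), washed four times. Excitation 485 nm, emission 535 nm, read every 1.5 s; 60 s baseline, then compound added as a 4× solution. IC50 given with 95% CI.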

[2] = tested on: NCI-H460; assay: Cytotoxicity against human H460 cells; assay type: functional, cell-based; details: for IC50: nci-h460; for pIC50: Homo sapiens, NCI-H460, read-out: IC50
[3] = Activation of voltage-gated sodium channel in mouse Neuro-2a cells assessed as intracellular sodium influx; details: N2a
[4] = Activation of voltage-gated sodium channel in mouse neocortical neuron assessed as intracellular sodium influx; details: for pEC50: Mus musculus, read-out: EC50
[5] = Cytotoxicity against mouse Neuro2a cells; assay type: functional, cell-based, N2a; details: for IC50: n2a

Row | pIC50 [3] | SMILES | pIC50 [1] | IC50 [2] | pEC50 [4] | IC50 [1] | IC50 [5] | EC50 [4] | pIC50 [2] | pIC50 ([5]; Mus musculus, N2a, read-out: IC50)
1 | 5.47 | CCC[C@@H](C)[C@H](OC(=O)c1ccc(Br)cc1)[C@H](C)[C@H]1OC(=O)[C@H]([C@@H](C)O)NC(=O)[C@H](C(C)C)OC(=O)[C@H](C)[C@H](O)[C@H]([C@@H](C)CC)NC(=O)[C@@]2(C)CSC(=N2)[C@@]2(C)CSC(=N2)c2csc(n2)C[C@H](OC)[C@@H]1C | 7.06 | Not Active | 5.03 | – | – | – | – | –
2 | – | CCC[C@@H](C)[C@H](OC(C)=O)[C@H](C)[C@H]1OC(=O)[C@H]([C@@H](C)OC(C)=O)NC(=O)[C@H](C(C)C)OC(=O)[C@H](C)[C@H](OC(C)=O)[C@H]([C@@H](C)CC)NC(=O)[C@@]2(C)CSC(=N2)[C@@]2(C)CSC(=N2)c2csc(n2)C[C@H](OC)[C@@H]1C | – | Not Active | – | Not Active | Not Active | Not Active | – | –
3 | – | CCC[C@@H](C)[C@H](O)[C@H](C)[C@H]1OC(=O)[C@H]([C@@H](C)O)NC(=O)[C@H](C(C)C)OC(=O)[C@H](C)[C@H](O)[C@H]([C@@H](C)CC)NC(=O)[C@@]2(C)CSC(=N2)[C@@]2(C)CSC(=N2)c2csc(n2)C[C@H](OC)[C@@H]1C [HOIAMIDE A] | 7.34 | – | 5.77 | – | – | – | 4.95 | 5.68
4 | – | CCC[C@@H](C)[C@H](O)[C@H](C)[C@H]1OC(=O)[C@H]([C@@H](C)O)NC(=O)[C@H]([C@@H](C)CC)OC(=O)[C@H](C)[C@H](O)[C@H]([C@@H](C)CC)NC(=O)[C@@]2(C)CSC(=N2)[C@@]2(C)CSC(=N2)c2csc(n2)C[C@H](OC)[C@@H]1C [HOIAMIDE B] | 7.10 | – | 5.41 | – | Not Active | – | 5.08 | –
5 | – | CCC[C@@H](C)[C@H](O)[C@H](C)[C@@H](O)[C@@H](C)[C@H](Cc1nc(C2=N[C@@](C)(C3=N[C@@](C)(C(=O)N[C@H]([C@@H](O)[C@@H](C)C(=O)OCC)[C@@H](C)CC)CS3)CS2)cs1)OC [HOIAMIDE C] | – | Not Active | – | Not Active | Not Active | Not Active | – | –
